Data as given in ChEMBL document CHEMBL3351585, “Design, synthesis and biological evaluation of novel peptides with anti-cancer and drug resistance-reversing activities” (Eur J Med Chem, 2015).

Assays:
MCF7 [1] = experiment: Anticancer activity against human MCF7 cells after 48 hrs by MTT assay; format: functional, cell-based; conditions: MCF7, 48 h
Procedure, shortened: (§1)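 Cells grown in RPMI1640 with 10% heat-inactivated FBS and 1% penicillin-streptomycin at 37 °C, 5% CO2. Log-phase cells were seeded at 5 × 10^3/well 24 h before treatment, exposed to a range of peptide concentrations for 48 h, then given MTT for 4 h. Formazan was dissolved in DMSO and A490 read. Survival was computed relative to untreated wells, and IC50 taken from the survival curve.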

K562 = experiment: Anticancer activity against human K562 cells after 48 hrs by MTT assay; format: functional, cell-based; conditions: K562, 48 h; procedure, shortened: as §1
[2] = Cytotoxicity against human GES-1 cells after 48 hrs by MTT assay; format: cell-based; conditions: GES1, 48 h; procedure, shortened: as §1
[3] = Anticancer activity against human MCF7/ADR cells after 48 hrs by MTT assay; format: functional, cell-based; conditions: NCI/ADR-RES; procedure, shortened: as §1
[4] = Anticancer activity against human K562/ADR cells after 48 hrs by MTT assay; format: functional, cell-based; procedure, shortened: as §1
MCF7 [5] = experiment: Induction of cytochrome c release in human MCF7 cells incubated for 2 hrs by ELISA method (reference value: 364.2 +/- 20.5 ng); format: functional
MCF7 [6] = experiment: Induction of cytochrome c release in extracellular region of human MCF7 cells incubated for 2 hrs by ELISA method (reference value: 15.7 +/- 0.77 ng); format: functional
MCF7 [7] = experiment: Induction of cytochrome c release in cytoplasm of human MCF7 cells incubated for 2 hrs by ELISA method (reference value: 44.1 +/- 2.7 ng); format: functional
MCF7 [8] = experiment: Induction of cytochrome c release in mitochondria of human MCF7 cells incubated for 2 hrs by ELISA method (reference value: 347.8 +/- 14.5 ng); format: functional
[9] = Retention time of the compound by UPLC method; format: physicochemical
[10] = Toxicity in rabbit erythrocytes assessed as induction of hemolysis at 160 uM incubated for 1 hr by microplate reader assay; format: cell-based, Oryctolagus cuniculus; conditions: erythrocyte
Procedure, shortened: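 Rabbit red blood cells in PBS were mixed 1:1 by volume with peptide solution and incubated 1 h at 37 °C, then spun at 1000 g for 5 min. Hemoglobin in the supernatant was read at 540 nm. PBS defined 0% hemolysis and 0.1% Triton X-100 defined 100%.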

Row | Compound | IC50 (MCF7 [1]) [µM] | IC50 (K562) [µM] | IC50 [2] [µM] | IC50 [3] [µM] | IC50 [4] [µM] | Activity (MCF7 [5]) [ng] | Activity (MCF7 [6]) [ng] | Activity (MCF7 [7]) [ng] | Activity (MCF7 [8]) [ng] | Retention_time [9] [min] | Activity [10]
1 | COc1cccc2c1C(=O)c1c(O)c3c(c(O)c1C2=O)C[C@@](O)(C(=O)CO)C[C@@H]3O[C@H]1C[C@H](N)[C@H](O)[C@H](C)O1 [DOXORUBICIN] | 0.36 | 0.45 | 0.53 | 52.5 | 67.6 | – | – | – | – | – | –
2 | O=c1[nH]cc(F)c(=O)[nH]1 [FLUOROURACIL] | 26.9 | 31.6 | 30.9 | – | – | 357 | 15.7 | 49.6 | 319.2 | – | –
3 | H-VKRFKKFFRKLKKAV-NH2 | 8.9 | 8.6 | 87.1 | – | – | – | – | – | – | 3.48 | Non-toxic
4 | H-VKRFKKFFRKLKKDV-NH2 | 19.9 | 44.7 | 120 | – | – | – | – | – | – | 3.38 | Non-toxic
5 | H-VKRFKKFFRKLKKEV-NH2 | 38.9 | 36.6 | 104 | – | – | – | – | – | – | 3.41 | Non-toxic
6 | H-VKRFKKFFRKLKKFV-NH2 | 1.3 | 3.7 | 52.5 | – | – | – | – | – | – | 3.74 | Non-toxic
7 | H-VKRFKKFFRKLKKGV-NH2 | 15.8 | 14.8 | 107 | – | – | – | – | – | – | 3.25 | Non-toxic
